Here are results for 30 compounds from PubChem BioAssay.

Assay [1] is described as follows: nonspecific flux increase, KCNQ1-free cells – parental CHO cells, counter-screen for KCNQ1 potentiator project (AID 493006;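 active means duplicate-averaged activation above buffer control mean plus 5 SD of those controls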). Conditions: parental CHO-K1 cells, FluxOR thallium flux, at 10 µM; hits give high values. An outline of the steps: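 Test system: parental CHO-K1 cells, FluxOR dye-loaded / Probe or stimulus: potassium plus thallium depolarizing stimulus, 5x stock 12.5 mM K2SO4, Tl2SO4 / Timing: overnight 37 °C plating, 90 min dye, 20 min dark compound / Measured by: kinetic thallium-flux fluorescence / Read-out: max-minus-min fluorescence over baseline, percent of buffer-to-R-L3 span / Benchmarks: buffer and R-L3 controls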

Assay [2] addresses Potassium voltage-gated channel subfamily KQT member 1 (Homo sapiens) (UniProt P51787). Briefly: enhancement of KCNQ1 channel thallium flux – FluxOR thallium flux, CHO cells, duplicates, confirmation (AID 493007).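 On outcome: cells depolarized by a potassium plus thallium sulfate stimulus after compound.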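 On potentiation: 0% = buffer-only wells and 100% = R-L3 activator control.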 Conditions: KCNQ1 cell line, FluxOR thallium flux fluorescence, at 10 µM; hits give high values, % of reference activator effect, buffer zero. In short, it runs like this: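 Assay system: CHO cells carrying KCNQ1 | Controls: Buffer and R-L3 controls | Schedule: FluxOR dye loading 90 min, compound exposure 20 min, room temperature | Read-out: Baseline-normalized fluorescence change, percent of buffer-to-R-L3 range | Replicates: Each compound tested in duplicate | Technique: Kinetic thallium influx fluorescence with FluxOR dye, 10 s baseline, 110 s post-stimulus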

The target of assay [3] is Potassium voltage-gated channel subfamily KQT member 2 (Rattus norvegicus) (UniProt O88943). Briefly: KCNQ2 thallium flux enhancement – KCNQ2-CHO-K1 cells, selectivity assay for KCNQ1 potentiator project (AID 493009;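 active means mean duplicate potentiation above the buffer control mean plus 5 SD of buffer wells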;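 further: assay conditions were tuned for KCNQ1 rather than KCNQ2 modulators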). Conditions: FluxOR thallium flux fluorescence, at 10 µM; hits give high values, scaled: buffer 0, activator control 100.
Sequence of Potassium voltage-gated channel subfamily KQT member 2 (Rattus norvegicus) (O88943 whole entry, looked up): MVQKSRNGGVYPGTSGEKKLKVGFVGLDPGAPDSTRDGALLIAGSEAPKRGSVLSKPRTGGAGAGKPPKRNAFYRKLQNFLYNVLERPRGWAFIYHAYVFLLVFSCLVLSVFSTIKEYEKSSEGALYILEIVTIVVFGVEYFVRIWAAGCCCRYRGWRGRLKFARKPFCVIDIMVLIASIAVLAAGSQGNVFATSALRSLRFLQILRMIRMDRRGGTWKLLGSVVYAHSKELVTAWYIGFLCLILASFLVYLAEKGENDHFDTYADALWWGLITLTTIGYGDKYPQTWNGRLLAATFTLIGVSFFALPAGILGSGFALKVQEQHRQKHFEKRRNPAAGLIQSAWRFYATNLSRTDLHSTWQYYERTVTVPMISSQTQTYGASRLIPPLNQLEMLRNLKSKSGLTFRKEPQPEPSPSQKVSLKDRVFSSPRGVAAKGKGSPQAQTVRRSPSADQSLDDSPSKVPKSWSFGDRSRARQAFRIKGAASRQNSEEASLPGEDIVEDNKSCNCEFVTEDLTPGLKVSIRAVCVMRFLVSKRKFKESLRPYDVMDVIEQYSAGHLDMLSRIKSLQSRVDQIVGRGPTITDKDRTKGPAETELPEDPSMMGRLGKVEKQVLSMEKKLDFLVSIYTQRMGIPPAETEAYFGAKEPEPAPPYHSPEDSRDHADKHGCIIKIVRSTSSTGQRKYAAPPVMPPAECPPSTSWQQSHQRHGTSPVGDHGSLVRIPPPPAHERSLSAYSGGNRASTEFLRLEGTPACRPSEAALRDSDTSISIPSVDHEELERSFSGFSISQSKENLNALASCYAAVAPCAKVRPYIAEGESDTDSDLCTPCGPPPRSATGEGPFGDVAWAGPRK
Assay [4] concerns the target Potassium voltage-gated channel subfamily KQT member 1 (Homo sapiens) (UniProt P51787). Briefly: KCNQ1 activators by electrophysiology – IonWorks patch clamp, KCNQ1-CHO cells, orthogonal assay for KCNQ1 potentiator project, confirmation (AID 493184;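 active means current rise at least 3 SD above the untreated control mean in each of two repeat wells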). The note with it: automated patch clamp current, at 10 µM; hits give high values. An outline of the steps:
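Material: KCNQ1-expressing CHO cells; doses: 10 µM final, single point; probe or stimulus: voltage step from -90 mV holding to +40 mV, 2,000 ms; signal: automated voltage clamp, amphotericin B perforated patch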
On the technique in general: Patch clamp records ionic current or voltage across a cell membrane.

The target in assay [5] is Potassium voltage-gated channel subfamily E member 1 (Homo sapiens) + Potassium voltage-gated channel subfamily KQT member 1 (Homo sapiens) (UniProt P15382+P51787). Briefly: KCNQ1-E1 channel activation – thallium flux, CHO-K1 KCNQ1/E1 cells, selectivity assay for KCNQ1 potentiator project, confirmation (AID 493186;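 active means mean duplicate activation above the buffer control mean plus 5 SD of those controls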). Conditions: FluxOR thallium flux, at 10 µM; hits give high values. In short, it runs like this: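 Test system: CHO-K1 cells with KCNQ1/E1. Times: 90-min dye loading then 20-min compound exposure, both at room temperature. Measured by: kinetic FluxOR thallium-flux fluorescence, 10 s baseline plus 110 s after stimulus. Repeats: duplicate wells per compound.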
Sequence of Potassium voltage-gated channel subfamily E member 1 (Homo sapiens) + Potassium voltage-gated channel subfamily KQT member 1 (Homo sapiens) (P51787 whole entry, looked up): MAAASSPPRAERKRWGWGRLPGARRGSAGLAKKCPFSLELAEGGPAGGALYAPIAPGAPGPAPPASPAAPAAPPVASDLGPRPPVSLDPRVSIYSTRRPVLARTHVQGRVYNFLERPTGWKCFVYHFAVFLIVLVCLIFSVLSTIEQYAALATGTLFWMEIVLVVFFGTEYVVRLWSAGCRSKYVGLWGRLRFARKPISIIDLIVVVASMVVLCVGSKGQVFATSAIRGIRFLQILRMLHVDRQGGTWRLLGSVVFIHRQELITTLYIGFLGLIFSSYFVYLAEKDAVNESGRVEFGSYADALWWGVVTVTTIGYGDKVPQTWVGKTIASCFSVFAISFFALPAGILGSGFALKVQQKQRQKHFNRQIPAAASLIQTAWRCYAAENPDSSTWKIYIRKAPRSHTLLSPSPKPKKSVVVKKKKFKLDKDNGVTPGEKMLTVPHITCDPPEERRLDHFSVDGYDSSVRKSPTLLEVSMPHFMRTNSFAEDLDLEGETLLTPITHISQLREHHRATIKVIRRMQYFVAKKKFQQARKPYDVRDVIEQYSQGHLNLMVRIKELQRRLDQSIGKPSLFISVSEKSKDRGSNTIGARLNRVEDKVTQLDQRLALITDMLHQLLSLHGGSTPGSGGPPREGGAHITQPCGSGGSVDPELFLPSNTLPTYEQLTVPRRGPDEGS

Structures are written as SMILES. Calls of active or inactive are those of the source.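 How the source made its calls, unless noted: active means potentiation averaged over duplicate wells exceeding buffer-only control mean by more than 3 SD; inactive means the rest.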

Sequence of Potassium voltage-gated channel subfamily KQT member 1 (Homo sapiens) (P51787 whole entry, looked up): as above

With `CC1(C)CC(N=c2cc(-c3ccccc3)oc3ccc(Cl)cc23)CC(C)(C)N1`, the result in assay [1], in assay [2], in assay [3], in assay [4] and in assay [5] was inactive.

`C/C(=N\Nc1nc(C)c(C)s1)c1ccc([N+](=O)[O-])cc1`: the outcome in assay [1], in assay [4] and in assay [5] was inactive. Further, the potentiation was 43% (active) in assay [2] and 150% (active) in assay [3].

With `OCCN(CCO)c1ccc(C(c2ccccc2Cl)c2ccc(N(CCO)CCO)cc2Cl)c(Cl)c1`, the outcome in assay [1], in assay [3], in assay [4] and in assay [5] was inactive. Besides, in assay [2], the potentiation is 34.5% (active).

Consider `COC(=O)C1=C(C)N(c2ccc(F)c(Cl)c2)C(=O)C1`, for which the outcome in assay [1], in assay [2], in assay [3], in assay [4] and in assay [5] was inactive.

With `Cc1ccc(NC(=S)c2nc3ccccc3s2)cc1`, the outcome in assay [1], in assay [3], in assay [4] and in assay [5] was inactive. In assay [2], the potentiation is 32% (active).

`O=C(N/N=C/c1ccc2cccc(OCc3ccccc3)c2n1)c1ccc(Br)cc1`: the outcome in assay [1], in assay [3], in assay [4] and in assay [5] was inactive. Besides, the potentiation in assay [2] is 23% (active).

In the case of `S=C(Nc1ccccc1)Nc1nc2ccccc2n1CCOc1ccc(Cl)cc1`, the result in assay [1], in assay [2], in assay [3], in assay [4] and in assay [5] was inactive.

As for `CCOC(=O)C1=C(CC)Nc2ccccc2N=C1NC(=O)CCNC(C)=O`, the outcome in assay [1], in assay [2], in assay [3], in assay [4] and in assay [5] was inactive.

As to `Cc1cc(-c2cccnc2)c(C#N)c(SCC#N)n1`, the outcome in assay [1], in assay [2], in assay [3], in assay [4] and in assay [5] was inactive.

As to `Cc1ccc(C(=O)CSc2nnc3c4ccccc4nc(C(C)(C)C)n23)cc1`, the outcome in assay [1], in assay [2], in assay [3], in assay [4] and in assay [5] was inactive.

Take `Cn1cccc1C(=O)NNC(=O)COc1ccccc1F`: the result in assay [1], in assay [2], in assay [3], in assay [4] and in assay [5] was inactive.

Take `O=C(NC1=NCCS1)c1ccc(N2CCCC2=O)cc1`: the outcome in assay [1], in assay [3], in assay [4] and in assay [5] was inactive. Further, the potentiation in assay [2] was 28.5% (active).

For `CCC(C)NCC(=O)Nc1sc2c(c1C(N)=O)CCC2` (stereo not given), the outcome in assay [1], in assay [2], in assay [3], in assay [4] and in assay [5] was inactive.

Take `O=C(Nc1cccnc1)NC1CCCCC1`: the result in assay [1], in assay [2], in assay [3], in assay [4] and in assay [5] was inactive.

For `Cn1c(=O)cc(NCc2ccccc2)[nH]c1=O`, the outcome in assay [1], in assay [2], in assay [3], in assay [4] and in assay [5] was inactive.

For `S=c1[nH]cnc2scc(-c3ccc(Br)cc3)c12`, the result in assay [1], in assay [4] and in assay [5] was inactive. Also, the values for the potentiation in assay [2] and in assay [3] were 32.5% (active) and 147% (active), respectively.

With `COc1ccc(CNC(=O)CSc2nc3ccc(OC)cc3[nH]2)cc1`, the result in assay [1], in assay [2], in assay [3], in assay [4] and in assay [5] was inactive.

Take `COc1ccc(-c2nc(=S)c3c([nH]2)Oc2ccc(C)cc2C3)cc1O`: the result in assay [1], in assay [3], in assay [4] and in assay [5] was inactive. Moreover, the potentiation in assay [2] is 28.5% (active).

On to `C=CCn1c(=S)[nH]c2cc(-c3ccccc3)sc2c1=O`, for which the result in assay [1], in assay [2], in assay [3], in assay [4] and in assay [5] was inactive.

Take `CC1=NOC(=O)/C1=C\c1ccc(-c2ccc(Cl)cc2Cl)o1`: the outcome in assay [1], in assay [2], in assay [3], in assay [4] and in assay [5] was inactive.

For `Cc1ccc(C)c(NC(=S)c2nc3ccccc3s2)c1`, the outcome in assay [1], in assay [4] and in assay [5] was inactive. Moreover, the potentiation in assay [2] is 104% (active); in assay [3], 143% (active).

As to `CCOC(=O)c1c(N)sc(N)c1C(=O)OCC`, the outcome in assay [1], in assay [2], in assay [4] and in assay [5] was inactive. Moreover, in assay [3], the potentiation is 170% (active).

Turning to `CCN(Cc1ccccc1)C1CCN(Cc2ccccc2)CC1`, the result in assay [1], in assay [2], in assay [3], in assay [4] and in assay [5] was inactive.

As to `Cc1ccc(-n2ncc(C(=O)Nc3cc(Cl)cc(Cl)c3)c2C2CCNCC2)cc1C`, the result in assay [1], in assay [2], in assay [3], in assay [4] and in assay [5] was inactive.

`CC1CCc2c(sc(NC(=O)C(=O)NCc3ccco3)c2C#N)C1` (stereo not given): the result in assay [1], in assay [2], in assay [3], in assay [4] and in assay [5] was inactive.

For `O=C(O)c1ccc2c(=O)n3cc(C(=O)c4ccccc4O)cc(Cl)c3nc2c1`, the result in assay [1], in assay [2], in assay [3], in assay [4] and in assay [5] was inactive.

As for `COC(=O)c1sccc1NS(=O)(=O)c1ccc(F)cc1F`, the outcome in assay [1], in assay [2], in assay [3], in assay [4] and in assay [5] was inactive.

With `Cc1cccc(C(=O)NN2C(=O)C3C(c4ccccc4)C=CC(c4ccccc4)C3C2=O)c1` (stereo not given), the result in assay [1], in assay [2], in assay [3], in assay [4] and in assay [5] was inactive.

`Fc1ccc(-n2cc(-c3ccccc3)c3c(=S)nc[nH]c32)cc1`: the outcome in assay [1], in assay [3], in assay [4] and in assay [5] was inactive. The potentiation in assay [2] is 108% (active).

In the case of `O=C(NC(=S)Nc1ccc(Cl)cn1)c1cccs1`, the result in assay [1], in assay [2], in assay [3], in assay [4] and in assay [5] was inactive.
